# Test results taken from ChEMBL document CHEMBL4477194, “Royal Jelly Constituents Increase the Expression of Extracellular Superoxide Dismutase through Histone Acetylation in Monocytic THP-1 Cells” (J Nat Prod, 2016).
# The source made the active and inactive calls. The calls are words filed in the database; no cut-off is given here.
# Columns and labels:
# Homo sapiens [1] = species on record: Homo sapiens; test: Upregulation of HDAC1 inhibition/ERK signalling activation-mediated extracellular SOD protein expression in human THP1 cells at 100 uM incubated for 24 hrs by ELISA; assay type: cell-based
# Method in brief: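 THP-1 cells treated 24 h at 100 μM and collected in PBS. Cellular EC-SOD protein content measured by ELISA. Means ± SD of three independent experiments.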
# Homo sapiens [2] = species on record: Homo sapiens; test: Upregulation of HDAC1 inhibition/ERK signalling activation-mediated extracellular SOD mRNA expression in human THP1 cells at 1 to 10 uM incubated for 24 hrs by RT-PCR method; assay type: cell-based
# Method in brief: (§1)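 THP-1 cells treated 24 h at the indicated concentrations, or at 100 μM for the indicated times. EC-SOD mRNA measured by real-time RT-PCR normalized to 18S rRNA. Means ± SD of three independent experiments.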
# THP-1 [3] = test: Cytotoxicity against human THP1 cells assessed as reduction in cell viability at 100 uM after 24 hrs by MTT assay; assay type: cell-based; conditions: thp-1, 24 h
# Method in brief: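 THP-1 cells treated 24 h in 24-well plates; medium replaced with 10% FCS-RPMI 1640 containing 0.5 mg/mL MTT, 2 h at 37 °C, 5% CO2. Formazan dissolved in 2-propanol with 0.04 N HCl, read at 595 nm (reference 655 nm). Mean ± SD, n = 3.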
# Homo sapiens [4] = species on record: Homo sapiens; test: Upregulation of HDAC1 inhibition/ERK signalling activation-mediated extracellular SOD mRNA expression in human THP1 cells at 100 uM by RT-PCR method; assay type: cell-based; conditions: TDE = time-dependent effect; method in brief: as §1
# [5] = target: Histone deacetylase 1 (Homo sapiens) (UniProt Q13547); test: Inhibition of HDAC1 in human THP1 cells assessed as increase in histone H4 acetylation level at 50 uM after 12 hrs by Western blot analysis relative to control; assay type: cell-based
# Method in brief: (§2)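 THP-1 cells treated 12 h at the indicated concentrations. Acetylated histone H3 and H4 detected by Western blot (20 μg protein, 12% SDS-PAGE, PVDF, primary antibodies 1:1000). Histone loading checked by Coomassie staining.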
# [6] = target: Histone deacetylase 1 (Homo sapiens) (UniProt Q13547); test: Inhibition of HDAC1 in human THP1 cells assessed as increase in histone H4 acetylation level at 100 uM after 12 hrs by Western blot analysis relative to control; assay type: cell-based; method in brief: as §2
# [7] = target: Histone deacetylase 1 (Homo sapiens) (UniProt Q13547); test: Inhibition of HDAC1 in human THP1 cells assessed as increase in histone H3 acetylation level at 50 uM after 12 hrs by Western blot analysis relative to control; assay type: cell-based; method in brief: as §2
# [8] = target: Histone deacetylase 1 (Homo sapiens) (UniProt Q13547); test: Inhibition of HDAC1 in human THP1 cells assessed as increase in histone H3 acetylation level at 100 uM after 12 hrs by Western blot analysis relative to control; assay type: cell-based; method in brief: as §2
# [9] = target: Histone deacetylase 1 (Homo sapiens) (UniProt Q13547); test: Upregulation of HDAC1 inhibition-mediated histone H4 acetylation-induced extracellular SOD expression in human THP1 cells at 100 uM after 12 hrs by chromatin immunoprecipitation method; assay type: cell-based
# Method in brief: (§3)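 THP-1 cells (5 × 10^6) treated 12 h, at 1 mM or 100 μM per line. Cross-linked with formaldehyde 5 min at room temperature and chromatin sonicated to 150–800 bp. Immunoprecipitated overnight on protein G beads and washed in RIPA I/II and TE. Eluted with RNase A and proteinase K. EC-SOD promoter binding expressed as % of input.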
# [10] = target: Histone deacetylase 1 (Homo sapiens) (UniProt Q13547); test: Upregulation of HDAC1 inhibition-mediated histone H3 acetylation-induced extracellular SOD expression in human THP1 cells at 100 uM after 12 hrs by chromatin immunoprecipitation method; assay type: cell-based; method in brief: as §3
# Homo sapiens [11] = species on record: Homo sapiens; test: Induction of ERK phosphorylation in human THP1 cells at 50 to 100 uM incubated for 3 hrs by Western blot analysis; assay type: cell-based
# Method in brief: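 THP-1 cells treated 3 h at the indicated concentrations. Whole-cell extracts, 20 μg protein, run on 12% SDS-PAGE and transferred to PVDF. Blocked in 1% BSA/PBS. Probed with anti-phospho-ERK and anti-ERK (1:1000), then biotin-conjugated secondary (1:1000).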
# Homo sapiens [12] = species on record: Homo sapiens; test: Upregulation of HDAC1 inhibition/ERK signalling activation-mediated extracellular SOD mRNA expression in human THP1 cells at 100 uM after 24 hrs in presence of ERK inhibitor U0126 by RT-PCR method; assay type: cell-based
# Method in brief: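 THP-1 cells pretreated 30 min with 5 μM U0126, then exposed to compound at 100 μM for 24 h. EC-SOD mRNA measured by real-time RT-PCR normalized to 18S rRNA.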
# THP-1 [13] = test: Downregulation of HDAC1 mRNA expression in human THP1 cells at 100 uM after 24 hrs by RT-PCR method; assay type: functional, cell-based
# Method in brief: (§4)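 THP-1 cells in RPMI 1640 with 10% heat-inactivated FCS, 37 °C, 5% CO2. Seeded 2.0 × 10^6 cells per 3.5 cm dish and treated 24 h, at 1 mM for the 1 mM lines and 100 μM for the 100 μM lines. RNA extracted in TRIzol, then real-time RT-PCR normalized to 18S rRNA. Means ± SD of three independent experiments; ANOVA with Bonferroni post hoc.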
# THP-1 [14] = test: Downregulation of HDAC2 mRNA expression in human THP1 cells at 100 uM after 24 hrs by RT-PCR method; assay type: functional, cell-based; method in brief: as §4
# THP-1 [15] = test: Upregulation of HDAC4 mRNA expression in human THP1 cells at 100 uM after 24 hrs by RT-PCR method; assay type: functional, cell-based; method in brief: as §4
# THP-1 [16] = test: Downregulation of HDAC5 mRNA expression in human THP1 cells at 100 uM after 24 hrs by RT-PCR method; assay type: functional, cell-based; method in brief: as §4
# THP-1 [17] = test: Downregulation of HDAC6 mRNA expression in human THP1 cells at 100 uM after 24 hrs by RT-PCR method; assay type: functional, cell-based; method in brief: as §4
# THP-1 [18] = test: Upregulation of HDAC10 mRNA expression in human THP1 cells at 100 uM after 24 hrs by RT-PCR method; assay type: functional, cell-based; method in brief: as §4
# [19] = target: Histone deacetylase 1 (Homo sapiens) (UniProt Q13547); test: Inhibition of recombinant HDAC1 catalytic domain (unknown origin) using HDAC substrate at 100 uM preincubated for 1 hr followed by substrate addition measured after 30 mins by fluorescence assay relative to control
# Method in brief: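 Recombinant HDAC1 in assay buffer exposed to compound at 100 μM for 1 h. Fluorogenic HDAC substrate then added, 30 min at 37 °C in the dark. Developer added, 15 min at room temperature. Fluorescence read at ex 365 nm, em 410–460 nm, relative to untreated.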
# Chain of Histone deacetylase 1 (Homo sapiens) (Q13547 whole entry, the tested form may be a part): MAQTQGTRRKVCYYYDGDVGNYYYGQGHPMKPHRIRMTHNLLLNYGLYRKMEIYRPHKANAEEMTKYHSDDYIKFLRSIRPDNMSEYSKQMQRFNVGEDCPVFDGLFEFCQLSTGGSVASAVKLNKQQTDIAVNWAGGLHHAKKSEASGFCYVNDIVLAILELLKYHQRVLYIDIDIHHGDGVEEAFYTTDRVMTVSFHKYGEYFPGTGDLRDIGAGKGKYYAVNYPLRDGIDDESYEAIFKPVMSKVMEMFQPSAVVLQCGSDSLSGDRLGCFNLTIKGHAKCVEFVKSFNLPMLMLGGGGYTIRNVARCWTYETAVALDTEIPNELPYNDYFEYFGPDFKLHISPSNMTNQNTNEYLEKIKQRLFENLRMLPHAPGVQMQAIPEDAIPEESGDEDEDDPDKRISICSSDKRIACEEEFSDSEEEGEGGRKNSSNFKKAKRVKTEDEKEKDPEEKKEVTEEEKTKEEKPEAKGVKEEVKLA
compound,measurement,setting,value
CCCCCCC(/C=C/C(=O)OCC)OO (centres undefined),Activity,Homo sapiens [1],Active
same,Activity,Homo sapiens [2],inactive
same,Activity,THP-1 [3],Non-Toxic
same,Activity,Homo sapiens [4],Tde
same,fold change (FC),[5],3.32
same,fold change (FC),[6],3.77
same,fold change (FC),[7],1.82
same,fold change (FC),[8],4.27
same,Activity,[9],Active
same,Activity,[10],Active
same,Activity,Homo sapiens [11],Active
same,Activity,Homo sapiens [12],inactive
same,Activity,THP-1 [13],Active
same,Activity,THP-1 [14],Active
same,Activity,THP-1 [15],Active
same,Activity,THP-1 [16],Active
same,Activity,THP-1 [17],Active
same,Activity,THP-1 [18],Active
same,inhibition,[19],50%
